Assay outcomes as filed in PubChem.
SR-BI HDL uptake = inhibitors of mouse SR-BI mediated HDL lipid uptake; 320,000 compounds, 0.96% hits; inhibition, % at 12.5 µM; ldlA[mSR-BI] CHO cells, DiI-HDL uptake fluorescence, 3 h; Q61009;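 active = mean replicate inhibition of at least 70% and a set share of replicates each scoring 70 or more; inconclusive = meets just one of the two criteria; inactive = fails both criteria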
Target sequence (Q61009 whole entry, looked up): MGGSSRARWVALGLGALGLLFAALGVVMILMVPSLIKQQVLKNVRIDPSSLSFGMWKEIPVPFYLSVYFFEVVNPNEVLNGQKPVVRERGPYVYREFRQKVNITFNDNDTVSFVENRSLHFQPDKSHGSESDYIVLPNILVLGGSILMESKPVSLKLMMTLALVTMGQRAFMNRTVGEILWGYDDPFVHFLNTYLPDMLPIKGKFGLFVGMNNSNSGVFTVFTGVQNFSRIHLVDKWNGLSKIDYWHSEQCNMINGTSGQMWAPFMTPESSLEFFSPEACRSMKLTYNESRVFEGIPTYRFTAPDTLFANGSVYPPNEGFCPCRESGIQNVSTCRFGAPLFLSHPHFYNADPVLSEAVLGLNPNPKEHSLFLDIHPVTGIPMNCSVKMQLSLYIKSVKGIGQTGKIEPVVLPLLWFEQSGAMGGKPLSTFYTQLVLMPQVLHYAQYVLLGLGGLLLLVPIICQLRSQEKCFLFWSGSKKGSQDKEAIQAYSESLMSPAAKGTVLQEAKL
Vif imaging = HIV Vif inhibition. HEK293T cells, Vif self-association by quenched fluorescence, imaging, 24 h. inhibition, % at 7.49 µM. 340,000 compounds, 0.35% hits. AID 602346; in the data active = inhibition above about 50%, passing the limit was not always enough; inconclusive = no clear call, values can overlap the other calls; inactive = below about 31%
SR-BI DiI-HDL act = activators of SR-BI mediated HDL lipid uptake; CHO ldlA[mSR-BI] cells, DiI-HDL uptake fluorescence, 3 h; 100 = double the neutral-control signal; activation, % at 12.5 µM; 320,000 compounds, 0.096% hits; AID 504775;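 active = mean replicate activation of at least 60% and every replicate at or above 60%; inconclusive = mean or all-replicate condition met, but not both; inactive = mean below 60% and not all replicates reaching 60%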
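System: LDL receptor-deficient CHO ldlA cells overexpressing murine SR-BI | Timing: 3 h uptake period with compound, 37 °C | Medium: HEPES-buffered (25 mM, pH 7.4) F12 plus 0.5% BSA | Dosing: Single-point compound dose | Signal: Bottom-read fluorescence, 550/595 nm | Read-out: Retained DiI signal reflecting DiI-HDL uptake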
PKA-R1A activ = activators of PKA-R1A complex; activation, % at 11.4 µM; PKA-R1A dissociation, Cy5-IP20 fluorescence polarization; scaled: DMSO 0%, 113 µM cGMP 100%; AID 504707; 340,000 compounds, 0.083% hits;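 active = percent activation above the mean of all tested compounds plus 3 SD, cut at about 19% in these data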;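 also: higher means more PKAc released from R1A so a rise in polarization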
PKA-R2B activ = activates the human PKA-R2B holoenzyme complex. activation, % at 11.4 µM. P22694+P31323. 340,000 compounds, 0.079% hits. PKA-R2B holoenzyme dissociation, Cy5-IP20 fluorescence polarization; R2B truncated from residue 108, S112A mutant; 0% DMSO only, 100% 113 µM cGMP;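 active = activation above a cutoff set at the mean over all compounds plus 3 SD, cut at about 18% in these data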;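 also: higher means more holoenzyme dissociation and a rise in polarization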
DiI quench = DiI fluorescence quenching in cell-free counter-screen; shares compounds with SR-BI HDL uptake; cell-free DiI-HDL fluorescence quenching, 30 min; AC50, µM (titrated, usually from 35 µM); 470 compounds, 20% hits; AID 540326;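 active = quenching, a falling signal, with AC50 below a set limit tied to the top valid dose, actives reach about 32 µM in these data; inconclusive = no clear call, values can overlap the other calls; inactive = rising signal, and the rest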
Of the large screens only hits and unclear results are named; the others gave an inactive call (follow-up assays come after a bar, where shown). Most compounds without a hit are left out; they make up all but 1.4% or so of the library.

CCC(C)c1ccccc1N1CC(C(=O)N2CCN(S(=O)(=O)c3ccccc3Br)CC2)CC1=O (centres undefined)	SR-BI HDL uptake 78 | DiI quench inactive
Cc1ccc2c(=O)n3c(nc2c1)C(Cc1ccc(O)cc1)NC(=O)c1cc2ccccc2cc1-3 (centres undefined)	none (no result: SR-BI HDL uptake, Vif imaging, SR-BI DiI-HDL act)
Cc1cc(C)c(C)c(S(=O)(=O)N2CCN(CC(=O)NC(=O)NCc3ccccc3)CC2)c1C	SR-BI HDL uptake 74 | DiI quench inactive
O=C(CN1CCN(c2ncc(C(F)(F)F)cc2Cl)CC1)NCCNc1ncc(C(F)(F)F)cc1Cl	SR-BI HDL uptake 75 | DiI quench inactive
CCN1C[C@@H]2[C@@H]3C(=O)N(Cc4ccccc4)C(=O)[C@@H]3[C@](Cc3ccccc3)(C1=O)N2C(=O)c1ccc(C(F)(F)F)cc1	none
Cc1cc(C)cc(NC(=O)CCc2c(C)nn(-c3ccc(N4CCCCC4)nn3)c2C)c1	SR-BI HDL uptake 79 | DiI quench inactive
COc1ccc(Nc2nc(-c3ccc(OC)cc3)cs2)cc1	none
CCOC(=O)c1[nH]c2c(c1C)C(=O)CC(c1ccc(F)cc1)C2 (centres undefined)	SR-BI HDL uptake inconclusive | DiI quench inactive
CCN(CC)C(=O)C(=O)c1cccn1-c1c(Cl)cccc1C#N	none (no result: Vif imaging)
O=C(Nc1ccc(N2CCN(C(=O)c3ccco3)CC2)cc1)c1ccc([N+](=O)[O-])cc1Cl	none
COc1ccc(NC(=O)CCCC(=O)OCC(=O)c2cccc(OC)c2)cc1	none
C[C@@H]1CN([C@H](C)CO)S(=O)(=O)c2ccc(-c3ccc(C(=O)N(C)C)cc3)cc2O[C@H]1CN(C)C(=O)Cc1ccccn1	none (no result: SR-BI HDL uptake, SR-BI DiI-HDL act)
Cc1ccc(S(=O)(=O)N(Cc2ccc(C(F)(F)F)cc2)C(=O)N2CCN(C)CC2)cc1	none
COc1ccc(-c2[nH]c(-c3ccc(F)cc3)nc2SCC(=O)NC2CCCC2)cc1	SR-BI HDL uptake 78 (no result: Vif imaging) | DiI quench 26µM
C/C(=N\NC(=O)c1ccc(Cl)cc1)c1cccs1	none
O=C(c1ccc(-n2nc(C(F)(F)F)c3c2CCCC3)cc1)N1CCOCC1	SR-BI HDL uptake 79 (no result: Vif imaging) | DiI quench inactive
Oc1csc(Cc2nc(-c3ccc4ccccc4c3)cs2)n1	SR-BI HDL uptake inconclusive | DiI quench 16µM
CSc1nccc(-c2sc(SC)c(C#N)c2-c2ccccc2)n1	SR-BI HDL uptake 84 | DiI quench inactive
CCOC(=O)/C(=C/c1ccc(OC(F)F)cc1)C1=Nn2c(nnc2-c2ccc(Cl)cc2)SC1	none
CC(C)(C)OC(=O)N[C@H](Cc1ccccc1)C(=O)N1CCC[C@@H]1C(=O)O	none
CCCCCOC(=O)c1[nH]c2c(c1C)C(=O)CC(c1ccco1)C2 (centres undefined)	SR-BI HDL uptake 80 | DiI quench inactive
O=C(CN1CCN(C(=O)CNC(=O)c2ccc(N3CCCC3=O)cc2)CC1)Nc1cccc(F)c1	none (no result: SR-BI HDL uptake, SR-BI DiI-HDL act)
Cc1ccc2nc(Nc3nc(-c4ccccc4)cc(=O)[nH]3)nc(C)c2c1	none
Cc1ccc(F)cc1NC(=O)C1C2CCC(O2)C1C(=O)O (centres undefined)	none | DiI quench inactive
COc1ccc(CN(C)C(=O)c2ccc(Cl)c(S(=O)(=O)NCc3cccnc3)c2)cc1F	none
CN(C)C(=O)c1ccc(-n2nc(C(F)(F)F)c3c2CCCC3)cc1	SR-BI HDL uptake 83 | DiI quench inactive
CCOCCOC(=O)c1[nH]c2c(c1C)C(=O)CC(c1cccs1)C2 (centres undefined)	SR-BI HDL uptake 75 | DiI quench inactive
CCC(C)C1/C=C\CC(NC(=O)OCC2c3ccccc3-c3ccccc32)CC(=O)N1Cc1ccccc1 (centres undefined)	SR-BI HDL uptake 75 | DiI quench inactive
COCCN(C(=O)COC(=O)c1ccccc1Nc1ccccc1)c1c(N)n(Cc2ccccc2)c(=O)[nH]c1=O	SR-BI HDL uptake 74 | DiI quench inactive
CCOC(=O)C1=CN(c2cccc(F)c2)C=C(C(=O)OCC)C1c1cc(OC)c(O)c([N+](=O)[O-])c1	none (no result: Vif imaging) | DiI quench 7.7µM
CNS(=O)(=O)c1ccc(CNC[C@H]2O[C@@H](n3cnc(C(N)=O)n3)[C@H](O)[C@@H]2O)cc1	none (no result: Vif imaging)
CCOc1ccccc1-c1ccc2nccn2c1	none (no result: SR-BI HDL uptake, SR-BI DiI-HDL act, PKA-R1A activ, PKA-R2B activ)
